Test results: ChEMBL document CHEMBL1147232, “An anxiolytic-like effect of Ginkgo biloba extract and its constituent, ginkgolide-A, in mice” (J Nat Prod, 2003)

Columns and labels:
[1] = test system: Mus musculus; experiment: Anxiolytic-like activity in ddY mouse assessed as number of shuttle per hour at 10 mg/kg, po by discrete shuttle avoidance test; type: functional
In short: (§1)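 Male ddY mice (7 weeks, 33-36 g), pretrained and reused, showing stable baselines (150-250 shuttles/h, fewer than 10 shocks per session). Single oral dose immediately before a 60-min discrete shuttle avoidance session of 120 trials. Shuttles were full crossings of the chamber. Drug tests ran 3-4 days apart. Vehicle controls; n=10 per group; mean ± SEM; one- or two-way ANOVA with Student-Newman-Keuls.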

[2] = test system: Mus musculus; experiment: Anxiolytic-like activity in ddY mouse assessed as number of shocks per hour at 10 mg/kg, po by discrete shuttle avoidance test; type: functional; in short: as §1
[3] = test system: Mus musculus; experiment: Anxiolytic-like activity in ddY mouse assessed as time spent in open-sided arms at 1 mg/kg, po for 7 days measured 24 hrs after final drug administration by elevated plus-maze test; type: functional
In short: (§2)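 Elevated plus-maze with two walled arms (6 × 30 × 10 cm); time (s) in the open-sided arms recorded 24 h after the last of daily oral doses given for the stated number of days. Male ddY mice, 7 weeks, drug-naive, used once. Mean ± SEM; ANOVA with Student-Newman-Keuls.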

[4] = test system: Mus musculus; experiment: Anxiolytic-like activity in ddY mouse assessed as ambulatory activity at 1 mg/kg, po for 7 days measured 24 hrs after final drug administration assessed per 5 mins by tilting type ambulometer test; type: functional
In short: (§3)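 Male ddY mice (7 weeks, 33-36 g) dosed orally once daily (0.1 mL/10 g) for the stated number of days. Plus-maze 24 h after final dose, then ambulatory activity counted for 5 min on a tilting ambulometer immediately after. Animals used once; N per group as tabulated; mean ± SEM; ANOVA with Student-Newman-Keuls.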

[5] = test system: Mus musculus; experiment: Anxiolytic-like activity in ddY mouse assessed as time spent in open-sided arms at 0.3 mg/kg, po for 7 days measured 24 hrs after final drug administration by elevated plus-maze test; type: functional
[6] = test system: Mus musculus; experiment: Anxiolytic-like activity in ddY mouse assessed as ambulatory activity at 0.3 mg/kg, po for 7 days measured 24 hrs after final drug administration assessed per 5 mins by tilting type ambulometer test; type: functional
[7] = test system: Mus musculus; experiment: Anxiolytic-like activity in ddY mouse assessed as time spent in open-sided arms at 1 mg/kg, po for 1 day measured after 1 hr by elevated plus-maze test; type: functional
In short: (§4)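 Elevated plus-maze with two walled arms (6 × 30 × 10 cm) and an 8 × 8 cm central platform; read-out is time (s) in the open-sided arms. 10 mice per group, each used once; mean ± SEM; one-way ANOVA with Student-Newman-Keuls.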

[8] = test system: Mus musculus; experiment: Anxiolytic-like activity in ddY mouse assessed as ambulatory activity at 1 mg/kg, po for 1 day measured after 1 hr assessed per 5 mins by tilting type ambulometer test; type: functional
In short: (§5)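 Ambulatory activity counted for 5 min on a tilting ambulometer immediately after the maze. 10 mice per group; mean ± SEM; one-way ANOVA with Student-Newman-Keuls.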

[9] = test system: Mus musculus; experiment: Anxiolytic-like activity in ddY mouse assessed as time spent in open-sided arms at 2 mg/kg, po for 1 day measured after 1 hr by elevated plus-maze test; type: functional; in short: as §4
[10] = test system: Mus musculus; experiment: Anxiolytic-like activity in ddY mouse assessed as ambulatory activity at 2 mg/kg, po for 1 day measured after 1 hr assessed per 5 mins by tilting type ambulometer test; type: functional; in short: as §5
[11] = test system: Mus musculus; experiment: Anxiolytic-like activity in ddY mouse assessed as time spent in open-sided arms at 2 mg/kg, po for 7 days measured 24 hrs after final drug administration by elevated plus-maze test; type: functional; in short: as §2
[12] = test system: Mus musculus; experiment: Anxiolytic-like activity in ddY mouse assessed as ambulatory activity at 2 mg/kg, po for 7 days measured 24 hrs after final drug administration assessed per 5 mins by tilting type ambulometer test; type: functional; in short: as §3
[13] = test system: Mus musculus; experiment: Anxiolytic-like activity in ddY mouse assessed as time spent in open-sided arms at 1 mg/kg, po for 2 days measured 24 hrs after final drug administration by elevated plus-maze test; type: functional; in short: as §2
[14] = test system: Mus musculus; experiment: Anxiolytic-like activity in ddY mouse assessed as ambulatory activity at 1 mg/kg, po for 2 days measured 24 hrs after final drug administration assessed per 5 mins by tilting type ambulometer test; type: functional; in short: as §3
[15] = test system: Mus musculus; experiment: Anxiolytic-like activity in ddY mouse assessed as time spent in open-sided arms at 1 mg/kg, po for 3 days measured 24 hrs after final drug administration by elevated plus-maze test; type: functional; in short: as §2
[16] = test system: Mus musculus; experiment: Anxiolytic-like activity in ddY mouse assessed as ambulatory activity at 1 mg/kg, po for 3 days measured 24 hrs after final drug administration assessed per 5 mins by tilting type ambulometer test; type: functional; in short: as §3
[17] = test system: Mus musculus; experiment: Anxiolytic-like activity in ddY mouse assessed as time spent in open-sided arms at 1 mg/kg, po for 4 days measured 24 hrs after final drug administration by elevated plus-maze test; type: functional
[18] = test system: Mus musculus; experiment: Anxiolytic-like activity in ddY mouse assessed as pentobarbital-induced sleep time at 10 mg/kg, po administered 30 mins before pentobarbital challenge; type: functional
In short: (§6)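 Oral dose to male ddY mice 30 min before pentobarbital-Na 50 mg/kg ip. Sleep time is the interval between loss and recovery of righting reflex (s). Separate drug-naive mice, used once; 10 per group; mean ± SEM; one-way ANOVA with Student-Newman-Keuls.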

[19] = test system: Mus musculus; experiment: Anxiolytic-like activity in ddY mouse assessed as pentobarbital-induced sleep time at 20 mg/kg, po administered 30 mins before pentobarbital challenge; type: functional; in short: as §6
[20] = test system: Mus musculus; experiment: Anxiolytic-like activity in ddY mouse assessed as number of shuttle per hour at 1 mg/kg, po administered 30 mins before test by discrete shuttle avoidance test; type: functional
In short: (§7)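 Well-trained male ddY mice with stable baselines (150-250 shuttles/h, under 10 shocks) had 60-min discrete shuttle avoidance sessions of 120 trials, dosed orally 30 min before. Shuttles and shocks per hour counted. Drug tests at 3-4 day intervals, mice reused; 10 mice per group; mean ± SEM; one-way ANOVA with Student-Newman-Keuls.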

[21] = test system: Mus musculus; experiment: Anxiolytic-like activity in ddY mouse assessed as number of shocks per hour at 1 mg/kg, po administered 30 mins before test by discrete shuttle avoidance test; type: functional; in short: as §7
[22] = test system: Mus musculus; experiment: Anxiolytic-like activity in ddY mouse assessed as number of shuttle per hour at 5 mg/kg, po administered 30 mins before test by discrete shuttle avoidance test; type: functional; in short: as §7
[23] = test system: Mus musculus; experiment: Anxiolytic-like activity in ddY mouse assessed as number of shocks per hour at 5 mg/kg, po administered 30 mins before test by discrete shuttle avoidance test; type: functional; in short: as §7
[24] = Half life in rat; type: ADME, organism-based; conditions: in vivo
[25] = test system: Mus musculus; experiment: Toxicity in ddY mouse assessed as induction of sedation at 20 mg/kg, po after 1 to 3 hrs; type: organism-based; set-up: dose 20 mg/kg, route oral; conditions: in vivo
[26] = test system: Mus musculus; experiment: Toxicity in ddY mouse assessed as induction of excitation at 20 mg/kg, po after 1 to 3 hrs; type: organism-based; set-up: dose 20 mg/kg, route oral; conditions: in vivo
[27] = test system: Mus musculus; experiment: Toxicity in ddY mouse assessed as induction of ataxia at 1 mg/kg, po after 1 to 3 hrs; type: organism-based; set-up: dose 1 mg/kg, route oral; conditions: in vivo
[28] = test system: Mus musculus; experiment: Toxicity in ddY mouse assessed as induction of muscle relaxation at 1 mg/kg, po after 1 to 3 hrs; type: organism-based; set-up: dose 1 mg/kg, route oral; conditions: in vivo
[29] = test system: Mus musculus; experiment: Toxicity in ddY mouse assessed as body weight gain after repeated administration; type: organism-based; conditions: in vivo
[30] = test system: Mus musculus; experiment: Anxiolytic-like activity in ddY mouse assessed as ambulatory activity at 1 mg/kg, po for 4 days measured 24 hrs after final drug administration assessed per 5 mins by tilting type ambulometer test; type: functional
[31] = test system: Mus musculus; experiment: Anxiolytic-like activity in ddY mouse assessed as time spent in open-sided arms at 1 mg/kg, po for 5 days measured 24 hrs after final drug administration by elevated plus-maze test; type: functional; in short: as §2
[32] = test system: Mus musculus; experiment: Anxiolytic-like activity in ddY mouse assessed as ambulatory activity at 1 mg/kg, po for 5 days measured 24 hrs after final drug administration assessed per 5 mins by tilting type ambulometer test; type: functional; in short: as §3
[33] = test system: Mus musculus; experiment: Toxicity in ddY mouse at 1 to 2 mg/kg, po; type: organism-based; set-up: dose 1-2 mg/kg, route oral; conditions: in vivo
[34] = test system: Mus musculus; experiment: Anxiolytic-like activity in ddY mouse assessed as pentobarbital-induced sleep time at 0.5 mg/kg, po administered 30 mins before pentobarbital challenge; type: functional; in short: as §6
[35] = test system: Mus musculus; experiment: Anxiolytic-like activity in ddY mouse assessed as pentobarbital-induced sleep time at 1 mg/kg, po administered 30 mins before pentobarbital challenge; type: functional; in short: as §6
[36] = test system: Mus musculus; experiment: Anxiolytic-like activity in ddY mouse assessed as pentobarbital-induced sleep time at 2 mg/kg, po administered 30 mins before pentobarbital challenge; type: functional; in short: as §6
[37] = test system: Mus musculus; experiment: Anxiolytic-like activity in ddY mouse assessed as pentobarbital-induced sleep time at 5 mg/kg, po administered 30 mins before pentobarbital challenge; type: functional; in short: as §6

Compound `Cn1c(=O)c2c(ncn2C)n(C)c1=O` [CAFFEINE] has an Activity [1] of 428.9 and an Activity [2] of 3.4.
`CN1C(=O)CN=C(c2ccccc2)c2cc(Cl)ccc21` [DIAZEPAM] showed an Activity [3] of 24.7 s and an Activity [4] of 43.1.
Compound `CCOC(=O)c1ncn2c1CN(C)C(=O)c1cc(F)ccc1-2` [FLUMAZENIL] has an Activity [5] of 5.5 s and an Activity [6] of 31.5.
In the case of `C[C@@H]1C(=O)O[C@H]2C[C@@]34[C@H]5C[C@@H](C(C)(C)C)[C@]36[C@@H](OC(=O)[C@@H]6O)O[C@@]4(C(=O)O5)[C@]21O` [GINKGOLIDE A], the Activity [3] is reported as 18.6 s, the Activity [4] is reported as 35.3 and the Activity [7] is reported as 7.6 s. The Activity [8] was 39.1, the Activity [9] was 5.9 s and the Activity [10] was 35.4. It also gave an Activity [11] of 17.4 s, an Activity [12] of 29.5 and an Activity [13] of 10.5 s. The Activity [14] was 31.6, the Activity [15] was 12.7 s and the Activity [16] was 35.5. For the same compound, the Activity [17] was 17.8 s, the Activity [18] was 3690 s and the Activity [19] was 3490 s. It also gave an Activity [20] of 182.8, an Activity [21] of 1.6 and an Activity [22] of 162.9. For the same compound, the Activity [23] was 1.1, the half-life [24] was 1.5 h and the Activity [25] was “Non-toxic”. For the same compound, the Activity [26] was “Non-toxic”, the Activity [27] was “Non-toxic” and the Activity [28] was “Non-toxic”. The Activity [29] was “Non-toxic”, the Activity [30] was 40.1 and the Activity [31] was 17.8 s. For the same compound, the Activity [32] was 40.1, the Activity [33] was “Non-toxic” and the Activity [34] was 3270 s. The Activity [35] was 2830 s, the Activity [36] was 3510 s and the Activity [37] was 3694 s.
